Data published in ChEMBL document CHEMBL4477176, “Cyclopenta[b]benzofuran and Secodammarane Derivatives from the Stems of Aglaia stellatopilosa” (2016).
Active and inactive are the calls of the source. The calls are words filed in the database; no cut-off is given here.

Experiments:
Saccharomyces cerevisiae = assay: Antimicrobial activity against Saccharomyces cerevisiae ATCC 9763 assessed as growth inhibition at 25 to 200 uM incubated for 24 hrs by microtiter plate based assay; assay type: functional, organism-based
Summary of the method: (§1)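 Yeasts grown in Sabouraud dextrose broth; inoculum 1 × 10^6 cells/mL. Samples dissolved in DMSO at 200 μM and 2-fold diluted down to 25 μM in 96-well plates. Incubated at 28 °C for 24 h. OD600 read before and after incubation. MIC taken as the lowest concentration giving ≥90% growth reduction. Three replicates.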

NCI-H460 = assay: Cytotoxicity against human NCI-H460 cells assessed as growth inhibition by SRB assay; assay type: functional
Rhodotorula glutinis = assay: Antimicrobial activity against Rhodotorula glutinis NBRC 1125 assessed as growth inhibition at 25 to 200 uM incubated for 24 hrs by microtiter plate based assay; assay type: functional, organism-based; summary of the method: as §1
Aspergillus niger = assay: Antifungal activity against Aspergillus niger NBRC 4066 assessed as growth inhibition at 25 to 200 uM incubated for 48 hrs by microtiter plate based assay; assay type: functional
Summary of the method: as §1, with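 “Aspergillus niger” for “Yeasts”, “48” for “24”, “inhibition.” for “growth reduction.”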

Porphyromonas gingivalis = assay: Antibacterial activity against Porphyromonas gingivalis CCUG 25893 assessed as growth inhibition at 25 to 200 uM incubated for 24 hrs by microtiter plate based assay; assay type: functional
Summary of the method: (§2)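 Bacteria grown in Luria–Bertani broth; inoculum from fresh culture, serially diluted to 1 × 10^5 cells/mL. Samples dissolved in DMSO at 200 μM and serially 2-fold diluted down to 25 μM in 96-well plates. Incubated at 28 °C for 24 h. OD600 read before and after incubation. MIC taken as the lowest concentration giving ≥90% growth reduction. Triplicates.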

HT-29 = assay: Cytotoxicity against human HT-29 cells assessed as growth inhibition by SRB assay; assay type: functional; conditions: read-out: ED50 (the source's name)
Micrococcus luteus = assay: Antibacterial activity against Micrococcus luteus NBRC 12708 assessed as growth inhibition at 25 to 200 uM incubated for 24 hrs by microtiter plate based assay; assay type: functional, organism-based; summary of the method: as §2
Pseudomonas aeruginosa = assay: Antibacterial activity against Pseudomonas aeruginosa NBRC 12689 assessed as growth inhibition at 25 to 200 uM incubated for 24 hrs by microtiter plate based assay; assay type: functional, organism-based; summary of the method: as §2
Escherichia coli = assay: Antibacterial activity against Escherichia coli NBRC 3301 assessed as growth inhibition at 25 to 200 uM incubated for 24 hrs by microtiter plate based assay; assay type: functional, organism-based; summary of the method: as §2
Malassezia furfur = assay: Antimicrobial activity against Pityrosporum ovale CCUG 24229 assessed as growth inhibition at 25 to 200 uM incubated for 24 hrs by microtiter plate based assay; assay type: functional; summary of the method: as §1
Staphylococcus aureus [1] = assay: Antibacterial activity against Staphylococcus aureus NBRC 12732 assessed as growth inhibition at 25 to 200 uM incubated for 24 hrs by microtiter plate based assay; assay type: functional; summary of the method: as §2
MCF7 = assay: Cytotoxicity against human MCF7 cells assessed as growth inhibition by SRB assay; assay type: functional
Bacillus subtilis [2] = assay: Antibacterial activity against Bacillus subtilis NBRC 3134 assessed as growth inhibition at 25 to 200 uM incubated for 24 hrs by microtiter plate based assay; assay type: functional; summary of the method: as §2
Staphylococcus aureus [3] = assay: Antibacterial activity against Staphylococcus aureus NBRC 12732 assessed as growth inhibition at 80 uM incubated for 24 hrs by microtiter plate based assay; assay type: functional; conditions: NBRC 12732, 24 h, read-out: GI
Bacillus subtilis [4] = assay: Antibacterial activity against Bacillus subtilis NBRC 3134 assessed as growth inhibition at 20 uM incubated for 24 hrs by microtiter plate based assay; assay type: functional; conditions: NBRC 3134, 24 h, read-out: GI

COC(=O)C(C)(C)[C@@H]1CC[C@]2(C)[C@H](CC[C@@H]3[C@@H]([C@](C)(O)CC[C@@H](O)C(C)(C)O)CC[C@]32C)[C@@]1(C)CC(=O)O
growth inhibition (GI) (Saccharomyces cerevisiae): inactive | GI50 (NCI-H460): > 10 µM | growth inhibition (GI) (Rhodotorula glutinis): inactive | growth inhibition (GI) (Aspergillus niger): inactive | growth inhibition (GI) (Porphyromonas gingivalis): inactive | EC50 (HT-29): > 10 µM | growth inhibition (GI) (Micrococcus luteus): inactive | growth inhibition (GI) (Pseudomonas aeruginosa): inactive | growth inhibition (GI) (Escherichia coli): inactive | growth inhibition (GI) (Malassezia furfur): inactive | growth inhibition (GI) (Staphylococcus aureus [1]): inactive | GI50 (MCF7): > 10 µM | growth inhibition (GI) (Bacillus subtilis [2]): inactive

COC(=O)C(C)(C)[C@@H]1CC[C@]2(C)[C@H](CC[C@@H]3[C@@H]([C@](C)(O)CC[C@@H](O)C(C)(C)O)CC[C@]32C)[C@@]1(C)/C=C/NC=O
growth inhibition (GI) (Saccharomyces cerevisiae): inactive | GI50 (NCI-H460): > 10 µM | growth inhibition (GI) (Rhodotorula glutinis): inactive | growth inhibition (GI) (Aspergillus niger): inactive | growth inhibition (GI) (Porphyromonas gingivalis): 60 - 89% | EC50 (HT-29): > 10 µM | growth inhibition (GI) (Micrococcus luteus): inactive | growth inhibition (GI) (Pseudomonas aeruginosa): inactive | growth inhibition (GI) (Escherichia coli): inactive | growth inhibition (GI) (Malassezia furfur): 60 - 89% | growth inhibition (GI) (Staphylococcus aureus [1]): inactive | GI50 (MCF7): > 10 µM | growth inhibition (GI) (Bacillus subtilis [2]): inactive

COC(=O)C(C)(C)[C@@H]1CC[C@]2(C)[C@H](CC[C@@H]3[C@@H]([C@](C)(O)CC[C@@H](O)C(C)(C)O)CC[C@]32C)[C@@]1(C)CC=O
growth inhibition (GI) (Saccharomyces cerevisiae): inactive | GI50 (NCI-H460): > 10 µM | growth inhibition (GI) (Rhodotorula glutinis): inactive | growth inhibition (GI) (Aspergillus niger): inactive | growth inhibition (GI) (Porphyromonas gingivalis): inactive | EC50 (HT-29): > 10 µM | growth inhibition (GI) (Micrococcus luteus): inactive | growth inhibition (GI) (Pseudomonas aeruginosa): inactive | growth inhibition (GI) (Escherichia coli): inactive | growth inhibition (GI) (Malassezia furfur): inactive | growth inhibition (GI) (Staphylococcus aureus [1]): 60 - 89% | GI50 (MCF7): > 10 µM | growth inhibition (GI) (Bacillus subtilis [2]): inactive

COC(=O)C(C)(C)[C@@H]1CC[C@]2(C)[C@H](CC[C@@H]3[C@@H]([C@]4(C)CC[C@H](C(C)(C)O)O4)CC[C@]32C)[C@@]1(C)/C=C/NC=O
growth inhibition (GI) (Saccharomyces cerevisiae): inactive | GI50 (NCI-H460): > 10 µM | growth inhibition (GI) (Rhodotorula glutinis): inactive | growth inhibition (GI) (Aspergillus niger): inactive | growth inhibition (GI) (Porphyromonas gingivalis): inactive | EC50 (HT-29): > 10 µM | growth inhibition (GI) (Micrococcus luteus): inactive | growth inhibition (GI) (Pseudomonas aeruginosa): inactive | growth inhibition (GI) (Escherichia coli): inactive | growth inhibition (GI) (Malassezia furfur): inactive | growth inhibition (GI) (Staphylococcus aureus [1]): inactive | GI50 (MCF7): > 10 µM | growth inhibition (GI) (Bacillus subtilis [2]): inactive

C=C(C)[C@@H]1CC[C@]2(C)[C@H](CC[C@@H]3[C@@H]([C@](C)(O)CC[C@@H](O)C(C)(C)O)CC[C@]32C)[C@@]1(C)CCC(=O)OC
growth inhibition (GI) (Saccharomyces cerevisiae): inactive | GI50 (NCI-H460): > 10 µM | growth inhibition (GI) (Rhodotorula glutinis): inactive | growth inhibition (GI) (Aspergillus niger): 60 - 89% | growth inhibition (GI) (Porphyromonas gingivalis): 60 - 89% | inhibition of growth at 80 µM (Staphylococcus aureus [3]): ≥ 90% | EC50 (HT-29): > 10 µM | growth inhibition (GI) (Micrococcus luteus): inactive | growth inhibition (GI) (Pseudomonas aeruginosa): inactive | inhibition of growth at 20 µM (Bacillus subtilis [4]): ≥ 90% | growth inhibition (GI) (Escherichia coli): inactive | growth inhibition (GI) (Malassezia furfur): inactive | growth inhibition (GI) (Staphylococcus aureus [1]): >=90% | GI50 (MCF7): > 10 µM | growth inhibition (GI) (Bacillus subtilis [2]): >=90%
